Measurements pooled from the literature.
Compare with care: the assays were run in different laboratories.

Compound	tested on	test	system	conditions	endpoint	result
Cc1nc(Nc2ccc(NC(=O)c3ccco3)cc2)cc(-n2cccn2)n1	HeLa	cell growth or viability, MTS	–	–	CC50	> 100 µM
NC(=O)c1ncn([C@@H]2O[C@H](CO)[C@@H](O)[C@H]2O)n1	HeLa	cell growth or viability, MTS	–	–	CC50	> 250 µM
CC(C)(C)NC(=O)N[C@H](C(=O)N1C[C@H]2[C@@H]([C@H]1C(=O)NC(CC1CCC1)C(=O)C(N)=O)C2(C)C)C(C)(C)C (some centres unmarked)	HCT-8	cell growth or viability, neutral red	–	48 h	CC50	> 100 µM
CCCC[C@@H]1NC(=O)[C@H](Cc2ccc(O)cc2)NC(=O)[C@@H]2CCCN2C(=O)[C@H](CC(=O)O)NC(=O)[C@H](C)NC(=O)[C@H](Cc2ccccc2)NC(=O)[C@@H]2CSCCC(=O)N3CN(CN(C3)C(=O)CCSC[C@H](NC(C)=O)C(=O)N[C@@H](CC(C)(C)C)C(=O)N3CCC[C@H]3C(=O)N[C@@H](CCC(=O)O)C(=O)N[C@H](CCCCNC(=O)CCc3cn(CCOCCOCCOCCN(CCOCCOCCOCCC(=O)N[C@H]4CSCCC(=O)N5CN6CN(C5)C(=O)CCSC[C@H](NC(=O)[C@@H](CC(=O)O)NC(=O)[C@H](Cc5cccc7ccccc57)NC(=O)[C@@H]5CCCN5C4=O)C(=O)N[C@@H](CCSC)C(=O)N[C@@H](CCCCNC(=N)N)C(=O)N[C@@H](CC(=O)O)C(=O)N[C@@H](Cc4c[nH]c5ccccc45)C(=O)N[C@@H](CO)C(=O)N[C@@H]([C@@H](C)O)C(=O)N4CCC[C@H]4C(=O)N4C[C@H](O)C[C@H]4C(=O)N[C@@H](Cc4c[nH]c5ccccc45)C(=O)N[C@H](C(N)=O)CSCCC6=O)CCOCCOCCOCCn4cc(CCC(=O)NCCCC[C@H]5NC(=O)[C@H](CCC(=O)O)NC(=O)[C@@H]6CCCN6C(=O)[C@H](CC(C)(C)C)NC(=O)[C@@H](NC(C)=O)CSCCC(=O)N6CN7CN(C6)C(=O)CCSC[C@H](NC(=O)[C@H](Cc6ccc(O)cc6)NC(=O)[C@@H]6CCCN6C5=O)C(=O)N[C@@H](Cc5ccccc5)C(=O)N[C@@H](C)C(=O)N[C@@H](CC(=O)O)C(=O)N5CCC[C@H]5C(=O)N[C@@H](Cc5ccc(O)cc5)C(=O)N[C@@H](CCCC)C(=O)N[C@H](C(N)=O)CSCCC7=O)nn4)nn3)C(=O)N3CCC[C@H]3C(=O)N[C@@H](Cc3ccc(O)cc3)C(=O)N2)C(=O)CCSC[C@@H](C(N)=O)NC1=O	–	–	rat, plasma	intravenous, 2 mg/kg	clearance	13 mL/min/kg
[2H]C([2H])([2H])n1cc2cc(Nc3nc(=O)n(Cc4ncn(C)n4)c(=O)n3Cc3cc(F)c(F)cc3F)c(Cl)cc2n1	–	–	male Sprague-Dawley rat, plasma	intravenous, 5 mg/kg	clearance	1.03 mL/min/kg
CC[C@H](C)[C@H](N)C(=O)N[C@@H](CC(N)=O)C(=O)N[C@@H](CC(C)C)C(=O)N[C@@H](CCCCN)C(=O)N[C@@H](C)C(=O)N[C@@H](CC(C)C)C(=O)N[C@@H](C)C(=O)N[C@@H](C)C(=O)N[C@@H](CC(C)C)C(=O)N[C@@H](C)C(=O)N[C@@H](CCCCN)C(=O)N[C@@H](CCCCN)C(=O)N[C@H](C(=O)N[C@@H](CC(C)C)C(N)=O)[C@@H](C)CC	–	haemolysis	human	100 µM	haemolysis	≤ 15%
Nc1ncnc2c1ncn2C[C@H](O)CO	HeLa	cell growth or viability, MTS	–	–	CC50	> 250 µM
CN[C@H](CC(C)C)C(=O)N[C@H]1C(=O)N[C@@H](CC(N)=O)C(=O)N[C@H]2C(=O)N[C@H]3C(=O)N[C@H](C(=O)N[C@H](C(=O)O)c4cc(O)cc(O)c4-c4cc3ccc4O)[C@H](O)c3ccc(c(Cl)c3)Oc3cc2cc(c3O[C@@H]2O[C@H](CO)[C@@H](O)[C@H](O)[C@H]2O[C@H]2C[C@](C)(N)[C@H](O)[C@H](C)O2)Oc2ccc(cc2Cl)[C@H]1O	–	haemolysis	human	200 µM, 1 h, pH 7.2	haemolysis	≤ 1%
COc1cc(Br)c(C=NNc2nc(-c3ccc(F)cc3)cs2)cc1OC	–	haemolysis	human	10 µM, 30 min, pH 7.4	haemolysis	3.06%
CCCCCCCCCCOc1cc2c(O)c(C(=O)OCC)cnc2cc1OCC	HeLa	cell growth or viability	–	72 h	IC50	> 100 µM
CCCC[C@@H]1NC(=O)[C@H](Cc2ccc(O)cc2)NC(=O)[C@@H]2CCCN2C(=O)[C@H](CC(=O)O)NC(=O)[C@H](C)NC(=O)[C@H](Cc2ccccc2)NC(=O)[C@@H]2CSCCC(=O)N3CN(CN(C3)C(=O)CCSC[C@@H](C(=O)N[C@@H](CNC(=O)CCOCCOCCOCCOCCOCCn3cc(CCC(=O)N[C@H]4CSCCC(=O)N5CN6CN(C5)C(=O)CCSC[C@H](NC(=O)[C@@H](CC(=O)O)NC(=O)[C@H](Cc5cccc7ccccc57)NC(=O)[C@@H]5CCCN5C4=O)C(=O)N[C@@H](CCSC)C(=O)N[C@@H](CCCCNC(=N)N)C(=O)N[C@@H](CC(=O)O)C(=O)N[C@@H](Cc4c[nH]c5ccccc45)C(=O)N[C@@H](CO)C(=O)N[C@@H]([C@@H](C)O)C(=O)N4CCC[C@H]4C(=O)N4C[C@H](O)C[C@H]4C(=O)N[C@@H](Cc4c[nH]c5ccccc45)C(=O)N[C@H](C(N)=O)CSCCC6=O)nn3)C(N)=O)NC1=O)C(=O)CCSC[C@H](NC(C)=O)C(=O)N[C@@H](CC(C)(C)C)C(=O)N1CCC[C@H]1C(=O)N[C@@H](CCC(=O)O)C(=O)N[C@H](C)C(=O)N1CCC[C@H]1C(=O)N[C@@H](Cc1ccc(O)cc1)C(=O)N2	–	–	rat, plasma	intravenous, 2 mg/kg	clearance	16 mL/min/kg
